≈ marks a conversion by molar mass, not a printed value.
Experiments:
[1] = Selectivity index, ratio of CC50 for African green monkey Vero C1008 cells to MIC for Mycobacterium tuberculosis H37Rv; format: functional
Procedure, shortened: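 Selectivity index is CC50 from the MTT assay on Vero C1008 cells over MIC against Mtb H37Rv from the twofold-dilution REMA plate method, where MIC was read visually by the blue-to-pink resazurin change.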

[2] = test system: Mycobacterium tuberculosis; test: Antitubercular activity against Mycobacterium tuberculosis H37Rv assessed as parasite growth inhibition after 7 days by resazurin microtitre assay; format: functional; details: 168 h
Procedure, shortened: (§1)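 Mtb H37Rv was tested by resazurin microtitre assay (REMA) with twofold serial dilutions of compound. MIC was read visually as the lowest concentration preventing the dye's blue-to-pink colour change, since pink indicates growth.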

[3] = Cytotoxicity against African green monkey Vero C1008 cells after 72 hrs by MTT assay; format: cell-based; details: chlorocebus sabaeus
Procedure, shortened: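 Vero C1008 cells were tested in microtitre plates with an MTT viability read-out, and CC50 values were determined.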

[4] = test system: Mycobacterium tuberculosis; test: Antitubercular activity against Mycobacterium tuberculosis H37Rv assessed as parasite growth inhibition; format: functional; procedure, shortened: as §1

| Structure (SMILES) | Selectivity Index [1] | MIC [2] | CC50 at 72 h [3] | MIC [4] |
| --- | --- | --- | --- | --- |
| CCN(CC)CC(O)CN(Cc1ccccc1)Cc1cc2ccccc2nc1OC (centres undefined) | 15.1 | 40.6 µM (≈ 16.6 µg/mL) | 613 µM |  |
| CCN(CC)CC(O)CN(Cc1ccc(C)cc1)Cc1cc2ccccc2nc1OC (centres undefined) | 52.21 | 19.3 µM (≈ 8.14 µg/mL) | 1010 µM |  |
| CCN(CC)CC(O)CN(Cc1ccc(OC)cc1)Cc1cc2ccccc2nc1OC (centres undefined) | 9.19 | 79.1 µM (≈ 34.6 µg/mL) | 727 µM |  |
| CCN(CC)CC(O)CN(Cc1ccc(Cl)cc1)Cc1cc2ccccc2nc1OC (centres undefined) | 80.41 | 10.1 µM (≈ 4.44 µg/mL) | 808 µM |  |
| COc1nc2ccccc2cc1CN(Cc1ccccc1)CC(O)CN1CCOCC1 (centres undefined) | 5.69 | 97.1 µM (≈ 40.9 µg/mL) | 553 µM |  |
| COc1nc2ccccc2cc1CN(Cc1ccc(C)cc1)CC(O)CN1CCOCC1 (centres undefined) | 40.4 | 21.9 µM (≈ 9.53 µg/mL) | 884 µM |  |
| COc1ccc(CN(Cc2cc3ccccc3nc2OC)CC(O)CN2CCOCC2)cc1 (centres undefined) | 5.86 | 158 µM (≈ 71.5 µg/mL) | 928 µM |  |
| COc1nc2ccccc2cc1CN(Cc1ccc(Cl)cc1)CC(O)CN1CCOCC1 (centres undefined) | 52.44 | 20.2 µM (≈ 9.21 µg/mL) | 1060 µM |  |
| COc1nc2ccccc2cc1CN(Cc1ccccc1)CC(O)CN1CCCC1 (centres undefined) | 152.86 | 5.18 µM (≈ 2.1 µg/mL) | 792 µM |  |
| COc1nc2ccccc2cc1CN(Cc1ccc(C)cc1)CC(O)CN1CCCC1 (centres undefined) | 115.02 | 9.68 µM (≈ 4.06 µg/mL) | 1110 µM |  |
| COc1ccc(CN(Cc2cc3ccccc3nc2OC)CC(O)CN2CCCC2)cc1 (centres undefined) | 35.59 | 18.6 µM (≈ 8.12 µg/mL) | 664 µM |  |
| COc1nc2ccccc2cc1CN(Cc1ccc(Cl)cc1)CC(O)CN1CCCC1 (centres undefined) | 160.57 | 5.59 µM (≈ 2.46 µg/mL) | 898 µM |  |
| COc1nc2ccc(Br)cc2cc1[C@@H](c1ccccc1)[C@@](O)(CCN(C)C)c1cccc2ccccc12 [BEDAQUILINE] |  |  |  | 0.108 µM (≈ 0.06 µg/mL) |
| NNC(=O)c1ccncc1 [ISONIAZID] | 96 | 15.3 µM (≈ 2.1 µg/mL) |  |  |
